The results in this text go back to ChEMBL document CHEMBL4706746, “Structural and in Vitro Functional Characterization of a Menthyl TRPM8 Antagonist Indicates Species-Dependent Regulation” (ACS Med Chem Lett, 2021).

What all share (format): cell-based
The target in assay [1] is Transient receptor potential cation channel subfamily A member 1 (Rattus norvegicus, UniProt Q6RI86). Put plainly: Agonist activity at recombinant rat TRPA1 stably expressed in HEK293 cells assessed as increase in intracellular calcium release by Fluo-4AM dye based fluorescence assay. Background: A change in cytosolic calcium serves as a functional read-out for many receptors and channels.

The target of assay [2] is T1, Transient receptor potential cation channel subfamily M member 8 (Rattus norvegicus, UniProt Q8R455). Put plainly: Antagonist activity at recombinant rat TRPM8 stably expressed in HEK293 cells assessed as inhibition of icilin-induced intracellular calcium level preincubated for 5 mins followed by icilin addition by Fluo-4Am dye based fluorescence assay.
T1 sequence (Q8R455 whole entry): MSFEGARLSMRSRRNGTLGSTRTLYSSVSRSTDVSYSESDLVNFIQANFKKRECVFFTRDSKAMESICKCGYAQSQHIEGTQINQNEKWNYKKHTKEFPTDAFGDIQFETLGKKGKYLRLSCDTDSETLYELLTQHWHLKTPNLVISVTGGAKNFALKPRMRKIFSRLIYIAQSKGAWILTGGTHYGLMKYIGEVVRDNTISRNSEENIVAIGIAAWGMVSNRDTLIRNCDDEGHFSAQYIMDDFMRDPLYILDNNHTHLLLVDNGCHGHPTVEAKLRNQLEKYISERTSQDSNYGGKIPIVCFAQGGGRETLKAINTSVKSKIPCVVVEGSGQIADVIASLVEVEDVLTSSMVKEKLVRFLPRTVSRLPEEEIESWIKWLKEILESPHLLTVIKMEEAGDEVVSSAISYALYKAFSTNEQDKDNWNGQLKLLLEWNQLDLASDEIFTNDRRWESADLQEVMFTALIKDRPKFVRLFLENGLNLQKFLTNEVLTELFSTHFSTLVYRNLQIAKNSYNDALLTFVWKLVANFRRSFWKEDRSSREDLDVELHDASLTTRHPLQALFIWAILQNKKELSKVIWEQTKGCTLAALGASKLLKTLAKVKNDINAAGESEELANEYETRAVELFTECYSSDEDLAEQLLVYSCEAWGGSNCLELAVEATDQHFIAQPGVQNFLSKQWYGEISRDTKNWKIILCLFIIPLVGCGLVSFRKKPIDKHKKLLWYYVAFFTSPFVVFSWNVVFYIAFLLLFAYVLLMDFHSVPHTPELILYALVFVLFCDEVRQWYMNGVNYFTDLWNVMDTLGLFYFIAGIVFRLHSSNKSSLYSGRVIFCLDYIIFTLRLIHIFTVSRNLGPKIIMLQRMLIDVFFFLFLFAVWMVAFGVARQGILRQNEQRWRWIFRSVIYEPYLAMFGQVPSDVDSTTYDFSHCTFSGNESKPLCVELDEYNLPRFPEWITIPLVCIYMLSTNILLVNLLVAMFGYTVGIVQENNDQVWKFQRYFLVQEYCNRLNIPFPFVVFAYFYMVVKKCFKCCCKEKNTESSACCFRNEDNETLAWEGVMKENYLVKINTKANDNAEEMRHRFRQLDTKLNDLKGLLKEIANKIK
Assay [3] addresses Transient receptor potential cation channel subfamily A member 1 (Homo sapiens) (UniProt O75762). The assay can be described thus: Agonist activity at recombinant human TRPA1 stably expressed in HEK293 cells at 267 uM measured after 180 secs by Fluo-8 Calcium dye based fluorescence assay relative to control. Conditions: time 180.0 sec. A digest of the protocol:
(§1)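 Ca2+ flux assay in HEK293 cells stably expressing human TRPA1 or TRPV1. Test concentrations were 66.7–333 μM, applied alone. Response is expressed as % activation, normalized to the Emax agonist concentration: AITC 300 μM for TRPA1, capsaicin 3 μM for TRPV1. n = 3.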

The target is the same in assay [4]. The assay can be described thus: Agonist activity at recombinant human TRPA1 stably expressed in HEK293 cells at 133 uM measured after 180 secs by Fluo-8 Calcium dye based fluorescence assay relative to control. Conditions: time 180.0 sec. In short, it runs like this:
as §1

The target of assay [5] is T2, Transient receptor potential cation channel subfamily M member 8 (Homo sapiens, UniProt Q7Z2W7). Put plainly: Antagonist activity at recombinant human TRPM8 transiently expressed in HEK293 cells assessed as inhibition of menthol-induced calcium flux by whole-cell patch-clamp electrophysiological method. In short, it runs like this: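 Whole-cell patch clamp of HEK293 cells transiently transfected with human TRPM8. Currents were evoked by 500 μM menthol and recorded at +80 mV. Test compound was applied at 1 nM–0.1 mM. Currents were normalized and fitted for IC50. n = 3 cells, SEM.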
Target sequence in this assay (Q7Z2W7 whole entry): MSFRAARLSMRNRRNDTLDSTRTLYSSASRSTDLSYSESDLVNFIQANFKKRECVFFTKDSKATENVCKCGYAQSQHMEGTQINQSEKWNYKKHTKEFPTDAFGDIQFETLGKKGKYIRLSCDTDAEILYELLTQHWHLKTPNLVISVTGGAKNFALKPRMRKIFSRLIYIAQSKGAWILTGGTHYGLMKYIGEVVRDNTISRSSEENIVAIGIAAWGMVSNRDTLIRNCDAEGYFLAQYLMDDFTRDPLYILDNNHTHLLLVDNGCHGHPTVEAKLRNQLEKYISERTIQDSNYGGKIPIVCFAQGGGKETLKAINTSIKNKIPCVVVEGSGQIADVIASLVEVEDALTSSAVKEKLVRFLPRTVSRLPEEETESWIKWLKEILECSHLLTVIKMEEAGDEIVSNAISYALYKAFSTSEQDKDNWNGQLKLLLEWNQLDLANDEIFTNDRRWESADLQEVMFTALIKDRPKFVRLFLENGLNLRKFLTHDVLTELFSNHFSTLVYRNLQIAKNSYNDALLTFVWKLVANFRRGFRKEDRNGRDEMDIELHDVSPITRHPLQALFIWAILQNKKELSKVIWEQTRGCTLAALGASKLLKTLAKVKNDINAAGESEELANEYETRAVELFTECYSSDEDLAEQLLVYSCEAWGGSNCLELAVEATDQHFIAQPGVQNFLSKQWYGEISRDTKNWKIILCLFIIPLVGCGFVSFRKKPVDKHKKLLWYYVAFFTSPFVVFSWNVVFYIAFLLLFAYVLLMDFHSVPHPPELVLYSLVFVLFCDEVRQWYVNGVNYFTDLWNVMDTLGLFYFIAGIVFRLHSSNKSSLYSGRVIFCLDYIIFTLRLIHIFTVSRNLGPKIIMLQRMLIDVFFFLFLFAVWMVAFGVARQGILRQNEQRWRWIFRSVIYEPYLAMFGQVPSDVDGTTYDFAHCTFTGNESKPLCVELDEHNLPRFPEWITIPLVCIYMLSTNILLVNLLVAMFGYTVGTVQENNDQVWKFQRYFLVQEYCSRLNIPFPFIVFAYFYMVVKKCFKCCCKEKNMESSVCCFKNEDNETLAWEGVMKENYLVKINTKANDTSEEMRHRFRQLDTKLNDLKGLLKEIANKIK

Assay [6] addresses Transient receptor potential cation channel subfamily V member 1 (Homo sapiens) (UniProt Q8NER1). The assay can be described thus: Antagonist activity at recombinant human TRPV1 stably expressed in HEK293 cells assessed as inhibition of capsaicin-induced calcium flux at 333 uM preincubated for 5 mins followed by capsaicin addition and measured after 180 secs by Fluo-8 Calcium dye based fluorescence assay relative to control. Conditions: time 8.0 min. A digest of the protocol:
(§2)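 Ca2+ flux assay in HEK293 cells stably expressing human TRPA1 or TRPV1. Test compound was given at 66.7–333 μM, then cells were challenged with agonist at its EC80: AITC 10 μM for TRPA1, capsaicin 0.1 μM for TRPV1. % inhibition is normalized to the EC80 agonist response. n = 3.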

Assay [7] concerns the target T1, Transient receptor potential cation channel subfamily M member 8. Put plainly: Antagonist activity at recombinant rat TRPM8 stably expressed in HEK293 cells assessed as inhibition of menthol-induced intracellular calcium level by Fluo-4NW probe based fluorescence assay. In short, it runs like this: (§3)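 Fluo-4 NW calcium imaging in HEK293 cells expressing human or rat TRPM8. Agonist was 500 nM icilin or 100 μM menthol, with test compound at 0.1–10 μM. IC50 was taken from concentration–response curves. Mean ± SEM, n = 3, N = 3.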

Assay [8] has the same target. Put plainly: Antagonist activity at recombinant rat TRPM8 stably expressed in HEK293 cells assessed as inhibition of icilin-induced intracellular calcium level by Fluo-4NW probe based fluorescence assay. A digest of the protocol: as §3
Assay [9] concerns the target Transient receptor potential cation channel subfamily A member 1 (Homo sapiens) (UniProt O75762). Put plainly: Antagonist activity at recombinant human TRPA1 stably expressed in HEK293 cells assessed as inhibition of AITC-induced calcium flux at 333 uM preincubated for 5 mins followed by AITC addition and measured after 180 secs by Fluo-8 Calcium dye based fluorescence assay relative to control. Conditions: time 8.0 min. A digest of the protocol: as §2

Assay [10] concerns the target Transient receptor potential cation channel subfamily V member 1 (Homo sapiens) (UniProt Q8NER1). The assay can be described thus: Antagonist activity at recombinant human TRPV1 stably expressed in HEK293 cells assessed as inhibition of capsaicin-induced calcium flux at 133 uM preincubated for 5 mins followed by capsaicin addition and measured after 180 secs by Fluo-8 Calcium dye based fluorescence assay relative to control. Conditions: time 8.0 min. A digest of the protocol:
as §2

The target is the same in assay [11]. Put plainly: Antagonist activity at recombinant human TRPV1 stably expressed in HEK293 cells assessed as inhibition of capsaicin-induced calcium flux at 200 uM preincubated for 5 mins followed by capsaicin addition and measured after 180 secs by Fluo-8 Calcium dye based fluorescence assay relative to control. Conditions: time 8.0 min. A digest of the protocol: as §2

The target of assay [12] is Transient receptor potential cation channel subfamily A member 1 (Homo sapiens) (UniProt O75762). Put plainly: Antagonist activity at recombinant human TRPA1 stably expressed in HEK293 cells assessed as inhibition of AITC-induced calcium flux at 200 uM preincubated for 5 mins followed by AITC addition and measured after 180 secs by Fluo-8 Calcium dye based fluorescence assay relative to control. Conditions: time 8.0 min. In short, it runs like this:
as §2

The target in assay [13] is Transient receptor potential cation channel subfamily V member 1 (Homo sapiens) (UniProt Q8NER1). The assay can be described thus: Agonist activity at recombinant human TRPV1 stably expressed in HEK293 cells at 200 uM measured after 180 secs by Fluo-8 Calcium dye based fluorescence assay relative to control. Conditions: time 180.0 sec. In short, it runs like this:
as §1

The target is the same in assay [14]. Put plainly: Agonist activity at recombinant human TRPV1 stably expressed in HEK293 cells at 267 uM measured after 180 secs by Fluo-8 Calcium dye based fluorescence assay relative to control. Conditions: time 180.0 sec. In short, it runs like this:
as §1

Assay [15] addresses Transient receptor potential cation channel subfamily A member 1 (Homo sapiens) (UniProt O75762). The assay can be described thus: Antagonist activity at recombinant human TRPA1 stably expressed in HEK293 cells assessed as inhibition of AITC-induced calcium flux at 66.7 uM preincubated for 5 mins followed by AITC addition and measured after 180 secs by Fluo-8 Calcium dye based fluorescence assay relative to control. Conditions: time 8.0 min. A digest of the protocol:
as §2

Assay [16] addresses Transient receptor potential cation channel subfamily V member 1 (Homo sapiens) (UniProt Q8NER1). Put plainly: Agonist activity at recombinant human TRPV1 stably expressed in HEK293 cells at 133 uM measured after 180 secs by Fluo-8 Calcium dye based fluorescence assay relative to control. Conditions: time 180.0 sec. A digest of the protocol:
as §1

Assay [17] concerns the target T2, Transient receptor potential cation channel subfamily M member 8. The assay can be described thus: Antagonist activity at recombinant human TRPM8 stably expressed in HEK293 cells assessed as inhibition of menthol-induced intracellular calcium level by Fluo-4NW probe based fluorescence assay. A digest of the protocol: as §3
Target sequence in this assay (Q7Z2W7 whole entry): as above
In assay [18] the target is Transient receptor potential cation channel subfamily A member 1 (Homo sapiens) (UniProt O75762). Put plainly: Antagonist activity at recombinant human TRPA1 stably expressed in HEK293 cells assessed as inhibition of AITC-induced calcium flux at 133 uM preincubated for 5 mins followed by AITC addition and measured after 180 secs by Fluo-8 Calcium dye based fluorescence assay relative to control. Conditions: time 8.0 min. In short, it runs like this:
as §2

In assay [19] the target is Transient receptor potential cation channel subfamily V member 1 (Homo sapiens) (UniProt Q8NER1). Put plainly: Antagonist activity at recombinant human TRPV1 stably expressed in HEK293 cells assessed as inhibition of capsaicin-induced calcium flux at 66.7 uM preincubated for 5 mins followed by capsaicin addition and measured after 180 secs by Fluo-8 Calcium dye based fluorescence assay relative to control. Conditions: time 8.0 min. A digest of the protocol: as §2
Transient receptor potential cation channel subfamily V member 1 (Homo sapiens), sequence (Q8NER1 whole entry): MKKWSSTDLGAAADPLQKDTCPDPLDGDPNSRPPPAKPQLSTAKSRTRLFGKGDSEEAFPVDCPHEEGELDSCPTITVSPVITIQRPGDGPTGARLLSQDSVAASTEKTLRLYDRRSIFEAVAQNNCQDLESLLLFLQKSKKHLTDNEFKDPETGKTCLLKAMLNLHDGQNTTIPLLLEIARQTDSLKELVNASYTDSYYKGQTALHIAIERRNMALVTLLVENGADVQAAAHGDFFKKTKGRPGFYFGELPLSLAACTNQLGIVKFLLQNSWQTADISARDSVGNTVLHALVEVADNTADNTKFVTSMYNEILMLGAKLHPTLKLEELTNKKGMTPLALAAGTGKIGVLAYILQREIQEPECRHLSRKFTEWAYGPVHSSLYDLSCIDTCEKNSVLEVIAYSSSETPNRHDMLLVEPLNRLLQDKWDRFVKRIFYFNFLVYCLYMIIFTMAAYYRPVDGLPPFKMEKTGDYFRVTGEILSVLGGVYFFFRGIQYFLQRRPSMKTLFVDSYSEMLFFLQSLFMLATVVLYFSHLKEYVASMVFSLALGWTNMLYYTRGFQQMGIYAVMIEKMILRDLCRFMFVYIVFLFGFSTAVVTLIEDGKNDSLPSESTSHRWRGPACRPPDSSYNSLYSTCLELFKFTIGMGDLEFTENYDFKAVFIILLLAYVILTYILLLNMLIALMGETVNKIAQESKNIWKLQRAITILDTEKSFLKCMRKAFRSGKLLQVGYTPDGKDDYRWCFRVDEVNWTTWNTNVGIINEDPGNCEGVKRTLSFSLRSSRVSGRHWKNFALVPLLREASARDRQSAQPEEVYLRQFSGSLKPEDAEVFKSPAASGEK

In assay [20] the target is Transient receptor potential cation channel subfamily A member 1 (Homo sapiens) (UniProt O75762). Put plainly: Agonist activity at recombinant human TRPA1 stably expressed in HEK293 cells at 333 uM measured after 180 secs by Fluo-8 Calcium dye based fluorescence assay relative to control. Conditions: time 180.0 sec. A digest of the protocol: as §1
Transient receptor potential cation channel subfamily A member 1 (Homo sapiens), sequence (O75762 whole entry): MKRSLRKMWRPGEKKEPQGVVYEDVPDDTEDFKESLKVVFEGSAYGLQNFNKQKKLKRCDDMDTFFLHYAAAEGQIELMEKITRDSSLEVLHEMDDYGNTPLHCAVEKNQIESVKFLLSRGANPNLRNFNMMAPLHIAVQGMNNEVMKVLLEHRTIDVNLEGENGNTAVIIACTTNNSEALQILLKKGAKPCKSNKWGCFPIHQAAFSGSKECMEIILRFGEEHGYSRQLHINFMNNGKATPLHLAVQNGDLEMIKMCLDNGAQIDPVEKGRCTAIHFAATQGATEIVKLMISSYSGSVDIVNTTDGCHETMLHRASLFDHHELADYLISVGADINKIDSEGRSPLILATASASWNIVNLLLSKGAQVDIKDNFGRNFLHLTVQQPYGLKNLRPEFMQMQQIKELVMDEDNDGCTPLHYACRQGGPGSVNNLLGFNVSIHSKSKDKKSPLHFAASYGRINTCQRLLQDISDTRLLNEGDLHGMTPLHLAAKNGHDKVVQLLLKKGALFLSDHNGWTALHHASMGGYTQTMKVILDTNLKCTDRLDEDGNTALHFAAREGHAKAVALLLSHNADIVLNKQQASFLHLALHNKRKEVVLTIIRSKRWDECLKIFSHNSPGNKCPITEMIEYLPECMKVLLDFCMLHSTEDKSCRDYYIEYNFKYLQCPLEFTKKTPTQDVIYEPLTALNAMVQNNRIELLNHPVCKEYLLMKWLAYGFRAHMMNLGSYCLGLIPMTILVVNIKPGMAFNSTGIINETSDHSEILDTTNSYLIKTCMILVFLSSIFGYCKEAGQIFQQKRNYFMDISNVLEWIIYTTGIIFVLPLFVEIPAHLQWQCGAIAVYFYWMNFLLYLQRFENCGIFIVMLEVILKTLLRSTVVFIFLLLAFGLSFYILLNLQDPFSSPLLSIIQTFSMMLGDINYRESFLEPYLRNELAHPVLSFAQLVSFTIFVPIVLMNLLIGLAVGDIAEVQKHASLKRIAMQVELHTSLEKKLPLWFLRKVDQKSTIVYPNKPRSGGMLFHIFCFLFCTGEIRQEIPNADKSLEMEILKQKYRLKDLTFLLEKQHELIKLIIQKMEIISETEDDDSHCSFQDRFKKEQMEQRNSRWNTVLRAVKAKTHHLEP
In assay [21] the target is Transient receptor potential cation channel subfamily V member 1 (Homo sapiens) (UniProt Q8NER1). Put plainly: Agonist activity at recombinant human TRPV1 stably expressed in HEK293 cells at 66.7 uM measured after 180 secs by Fluo-8 Calcium dye based fluorescence assay relative to control. Conditions: time 180.0 sec. A digest of the protocol:
as §1

The target of assay [22] is Transient receptor potential cation channel subfamily A member 1 (Homo sapiens) (UniProt O75762). The assay can be described thus: Agonist activity at recombinant human TRPA1 stably expressed in HEK293 cells at 200 uM measured after 180 secs by Fluo-8 Calcium dye based fluorescence assay relative to control. Conditions: time 180.0 sec. A digest of the protocol: as §1

Assay [23] has as its target Transient receptor potential cation channel subfamily V member 1 (Homo sapiens) (UniProt Q8NER1). The assay can be described thus: Antagonist activity at recombinant human TRPV1 stably expressed in HEK293 cells assessed as inhibition of capsaicin-induced calcium flux at 267 uM preincubated for 5 mins followed by capsaicin addition and measured after 180 secs by Fluo-8 Calcium dye based fluorescence assay relative to control. Conditions: time 8.0 min. A digest of the protocol: as §2

The target is the same in assay [24]. The assay can be described thus: Agonist activity at recombinant human TRPV1 stably expressed in HEK293 cells at 333 uM measured after 180 secs by Fluo-8 Calcium dye based fluorescence assay relative to control. Conditions: time 180.0 sec. In short, it runs like this:
as §1

Assay [25] deals with Transient receptor potential cation channel subfamily A member 1 (Homo sapiens) (UniProt O75762). The assay can be described thus: Antagonist activity at recombinant human TRPA1 stably expressed in HEK293 cells assessed as inhibition of AITC-induced calcium flux at 267 uM preincubated for 5 mins followed by AITC addition and measured after 180 secs by Fluo-8 Calcium dye based fluorescence assay relative to control. Conditions: time 8.0 min. In short, it runs like this: as §2

For assay [26] the target is unchanged. The assay can be described thus: Agonist activity at recombinant human TRPA1 stably expressed in HEK293 cells at 66.7 uM measured after 180 secs by Fluo-8 Calcium dye based fluorescence assay relative to control. Conditions: time 180.0 sec. In short, it runs like this: as §1
In assay [27] the target is T2, Transient receptor potential cation channel subfamily M member 8. The assay can be described thus: Antagonist activity at recombinant human TRPM8 stably expressed in HEK293 cells assessed as inhibition of icilin-induced intracellular calcium level by Fluo-4NW probe based fluorescence assay. In short, it runs like this: as §3
Target sequence in this assay (Q7Z2W7 whole entry): as the sequence (Q7Z2W7 whole entry) above
Assay [28] is filed under the species Homo sapiens. The assay can be described thus: Selectivity ratio of IC50 for antagonist activity at human TRPV1 stably expressed in HEK293 cells to IC50 for antagonist activity at recombinant human TRPM8 stably expressed in HEK293 cells.
Assay [29] is filed under the species Homo sapiens. Put plainly: Selectivity ratio of IC50 for antagonist activity at human TRPA1 stably expressed in HEK293 cells to IC50 for antagonist activity at recombinant human TRPM8 stably expressed in HEK293 cells.
In assay [30] the target is T2, Transient receptor potential cation channel subfamily M member 8. Put plainly: Antagonist activity at TRPM8 (unknown origin) expressed in CHO cells assessed as inhibition of D-1607-induced reduction in cell viability by measuring cell viability at 10 uM by celltiter-glo ATP chemiluminescence assay relative to control. Conditions: filed as antagonist. In general terms: Cellular ATP, detected with luciferase, serves as a proxy for viable cell number.
Target sequence in this assay (Q7Z2W7 whole entry, looked up): as the sequence (Q7Z2W7 whole entry) above

Each structure is given as a SMILES string. Where only a bound is given, the exact number is not on record here.

For the compound `C=C(C)[C@@H]1CCC(C)=C[C@H]1c1c(O)cc(CCC)cc1O` [CANNABIDIVARIN], in assay [1], the 50% effective concentration (EC50) is 420 nM. Also, the 50% inhibitory concentration (IC50) in assay [2] came to 900 nM.

Turning to `CC(C)[C@@H]1CC[C@@H](C)C[C@H]1NC(=O)c1ccc(-c2ccccc2)cc1`, the Activity in [3] was 2.1%; in assay [4], -0.2%; in assay [13] it was 4.8%; in assay [14] it was 4.57%; in assay [16], 3.6%; in assay [20], 3.4%. Besides, the Activity in [21] was 1.3%; in assay [22], 0.95%; in assay [24] it was 7.9%; in assay [26], -0.83%. The IC50 in [5] was 700 nM; in assay [7] it was 117 nM; in [8], 521 nM; in assay [17] it was 805 nM; in assay [27] it was 1800 nM. Also, the inhibition in assay [6] is 7.64%; in [9] it was 11.9%; in [10], -7.44%; in [11] it was -5.89%; in assay [12] it was 18.7%; in assay [15] it was 18.3%. Further, the inhibition in assay [18] is 24.9%; in [19], -3.6%; in assay [23] it was 6.79%; in assay [25], 16.8%. Besides, the Ratio IC50 in the assay filed under Homo sapiens [28] and in the assay filed under Homo sapiens [29] was greater than 400 throughout.

In the case of `C=C1[C@H](C)CC[C@@H](C(C)C)[C@@H]1OC(=O)c1ccccc1`, in assay [5], the IC50 was found to be 2000 nM.

As to `CC(C)[C@@H]1CC[C@@H](C)C[C@H]1OC(=O)N1CCc2ccccc2C1`, the Activity in assay [30] came to 112%.

A word on the EC50: it is the concentration needed to bring the measured effect to its halfway point. Broadly, the IC50 is the midpoint of a concentration-inhibition curve. Usually inhibition stands for the drop in the measured response relative to a control, in per cent.
